What was measured:
[1] = Intrinsic clearance in human gut microsomes in presence of NADPH; format: ADME, Microsome
Outline: (§1)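 Pooled human microsomes (gut or liver) at 0.5 mg protein/mL with 1 mM NADPH, pH 7.4 (P450 pathway). Compound loss followed by LC–MS/MS in duplicate time-course incubations; intrinsic clearance given per mg protein.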

[2] = Intrinsic clearance in human liver microsomes in presence of NADPH; format: ADME, Microsome; outline: as §1
Cannabinoid receptor 1 [3] = molecular target: T1, Cannabinoid receptor 1 (Homo sapiens, UniProt P21554); experiment: Antagonist activity against human CB1 receptor; format: functional
T1 sequence (P21554 whole entry): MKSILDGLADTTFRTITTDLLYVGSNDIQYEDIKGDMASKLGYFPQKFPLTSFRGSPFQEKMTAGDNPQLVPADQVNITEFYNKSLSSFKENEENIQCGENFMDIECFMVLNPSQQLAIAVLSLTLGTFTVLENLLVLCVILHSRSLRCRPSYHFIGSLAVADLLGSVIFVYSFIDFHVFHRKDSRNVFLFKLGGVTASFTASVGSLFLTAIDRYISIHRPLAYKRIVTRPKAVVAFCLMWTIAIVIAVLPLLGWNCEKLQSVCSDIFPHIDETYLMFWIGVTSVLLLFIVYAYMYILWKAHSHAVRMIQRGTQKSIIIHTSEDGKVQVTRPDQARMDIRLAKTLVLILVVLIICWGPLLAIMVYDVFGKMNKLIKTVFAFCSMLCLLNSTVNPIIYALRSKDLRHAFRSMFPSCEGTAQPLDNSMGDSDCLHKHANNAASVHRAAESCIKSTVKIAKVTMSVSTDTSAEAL

[4] = Intrinsic clearance in human liver microsomes in presence of UGT; format: ADME, Microsome
Outline: (§2)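 UGT pathway: human gut or liver microsomes at 0.5 mg protein/mL with 2 mM UDPGA, alamethicin and 1 mM MgCl2, pH 7.1. Compound depletion measured by LC–MS/MS in duplicate time-course incubations; intrinsic clearance expressed per mg protein.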

[5] = Intrinsic clearance in human gut microsomes in presence of UGT; format: ADME, Microsome; outline: as §2
Cannabinoid receptor 1 [6] = molecular target: T1, Cannabinoid receptor 1; experiment: biochemical; format: cell-based, CHO
Mus musculus [7] = experiment: Inhibition of WIN55212-2-induced hypothermia in po dosed mouse assessed as change in rectal temperature administered 15 mins before WIN55212-2 challenge measured after 75 mins; format: functional; conditions: read-out: ID50 (the source's name)
Outline: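 Antagonist or vehicle (5% mulgofen in saline, 10 mL/kg) given orally 75 min before rectal temperature reading. WIN 55,212-2 mesylate (10 mL/kg) given sc 60 min before the reading, at its time of maximal hypothermia. Metal probe with vaseline inserted about 1.5 cm; highest temperature stable for 10 s recorded. ID50 reported with confidence interval.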

[8] = Bioavailability in mouse; format: ADME, organism-based; conditions: in vivo
[9] = Intrinsic clearance in dog liver microsomes in presence of UGT; format: ADME, Canis lupus familiaris, Microsome
Outline: (§3)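 UGT pathway: compound loss in duplicate time-course incubations of liver (prepared in-house) or small intestinal microsomes at 0.5 mg protein/mL, with 2 mM UDPGA, alamethicin and 1 mM MgCl₂ at pH 7.1. Detection by LC–MS/MS; CL_int expressed per mg microsomal protein.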

Cannabinoid receptor 2 = Cannabinoid receptor 2 (Homo sapiens, UniProt P34972); experiment: Displacement of [3H]CP55940 from human recombinant CB2 receptor expressed in Sf9 cells
Chain of Cannabinoid receptor 2 (P34972 whole entry): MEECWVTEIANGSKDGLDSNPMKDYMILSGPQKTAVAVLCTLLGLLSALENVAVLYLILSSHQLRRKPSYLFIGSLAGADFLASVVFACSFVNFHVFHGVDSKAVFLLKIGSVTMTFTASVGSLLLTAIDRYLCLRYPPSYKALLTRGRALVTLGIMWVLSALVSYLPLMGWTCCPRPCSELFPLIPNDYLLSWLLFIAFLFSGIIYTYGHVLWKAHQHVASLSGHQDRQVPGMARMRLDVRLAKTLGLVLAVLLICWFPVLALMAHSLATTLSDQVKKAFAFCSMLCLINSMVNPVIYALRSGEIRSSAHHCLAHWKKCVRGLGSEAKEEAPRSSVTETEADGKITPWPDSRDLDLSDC
Outline: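 Competition binding against [3H]CP55,940 on membranes from Sf9 cells expressing recombinant human CB2 receptor; run at least in duplicate.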

[10] = Intrinsic clearance in mouse liver microsomes in presence of UGT; format: ADME, Microsome; outline: as §3
[11] = Intrinsic clearance in dog liver microsomes in presence of NADPH; format: ADME, Canis lupus familiaris, Microsome
Outline: (§4)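 P450 pathway: compound depletion in duplicate time-course incubations of microsomes at 0.5 mg protein/mL with 1 mM NADPH, pH 7.4. Liver microsomes prepared in-house; small intestinal microsomes purchased. Loss measured by LC–MS/MS; CL_int expressed per mg microsomal protein.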

Mus musculus [12] = species: Mus musculus; experiment: Clearance in mouse; format: ADME, organism-based; conditions: in vivo
Canis familiaris = species: Canis familiaris; experiment: Clearance in dog; format: ADME, organism-based, Canis lupus familiaris; conditions: in vivo
[13] = Intrinsic clearance in mouse gut microsomes in presence of NADPH; format: ADME, Microsome; outline: as §4
[14] = Intrinsic clearance in dog gut microsomes in presence of UGT; format: ADME, Canis lupus familiaris, Microsome; outline: as §3
[15] = Bioavailability in rat; format: ADME, organism-based; conditions: in vivo
[16] = Intrinsic clearance in mouse liver microsomes in presence of NADPH; format: ADME, Microsome; outline: as §4
Rattus norvegicus = species: Rattus norvegicus; experiment: Clearance in rat; format: ADME, organism-based; conditions: in vivo
[17] = Intrinsic clearance in rat liver microsomes in presence of UGT; format: ADME, Microsome; outline: as §3
[18] = Intrinsic clearance in mouse gut microsomes in presence of UGT; format: ADME, Microsome; outline: as §3
[19] = Bioavailability in dog; format: ADME, organism-based, Canis lupus familiaris; conditions: in vivo
[20] = Intrinsic clearance in rat gut microsomes in presence of NADPH; format: ADME, Microsome; outline: as §4
[21] = Intrinsic clearance in dog gut microsomes in presence of NADPH; format: ADME, Canis lupus familiaris, Microsome; outline: as §4
[22] = Intrinsic clearance in rat gut microsomes in presence of UGT; format: ADME, Microsome; outline: as §3
[23] = Intrinsic clearance in rat liver microsomes in presence of NADPH; format: ADME, Microsome; outline: as §4

Row | SMILES | microsomal CLint [1] [µL/min/mg] | microsomal CLint [2] [µL/min/mg] | IC50 (Cannabinoid receptor 1 [3]) [nM] | microsomal CLint [4] [µL/min/mg] | microsomal CLint [5] [µL/min/mg] | ED50 (Mus musculus [7]) [µmol/kg] | further results
1 | COc1ccc(C(C)(C)C)cc1Cn1c(C(=O)NCC2(CO)CC2)cc2cc(C#N)ccc21 | < 6 | 188 | 1.48 | < 6 | 26 | – | –
2 | COc1ccc(Cl)cc1Cn1c(C(=O)NCC2(CO)CCC2)cc2cc(C#N)ccc21 | < 6 | 196 | 2.57 | 34 | 179 | – | –
3 | Cc1ccc(F)cc1Cn1c(C(=O)NCC2(CO)CCC2)cc2cc(C#N)ccc21 | < 6 | 190 | 4.9 | 49 | 175 | – | –
4 | COc1ccc(OC(F)(F)F)cc1Cn1c(C(=O)NCC(C)(C)O)cc2cc(C#N)ccc21 | < 6 | < 6 | 22.4 | < 6 | 8 | > 10 | Ki (Cannabinoid receptor 1 [6]): 5.5 nM
5 | COc1ccc(C(F)(F)F)cc1Cn1c(C(=O)NCC(C)(C)O)cc2cc(C#N)ccc21 | < 6 | 7 | 11.5 | < 6 | < 6 | > 10 | Ki (Cannabinoid receptor 1 [6]): 7.59 nM
6 | CC(C)(O)CCNC(=O)c1cc2cc(C#N)ccc2n1Cc1cccc(OC(F)(F)F)c1 | < 6 | 9 | 13.5 | < 6 | 9 | 9.67 | Ki (Cannabinoid receptor 1 [6]): 5.01 nM
7 | Cc1ccc(C(F)(F)F)cc1Cn1c(C(=O)NCCC(C)(C)O)cc2cc(C#N)ccc21 | < 6 | 12 | 5.13 | < 6 | < 6 | 1.16 | bioavailability [8]: 31%; microsomal CLint [9]: < 6 µL/min/mg; Ki (Cannabinoid receptor 2): > 10000 nM; microsomal CLint [10]: < 6 µL/min/mg; microsomal CLint [11]: 17 µL/min/mg; clearance (Mus musculus [12]): 10 mL/min/kg; clearance (Canis familiaris): 15 mL/min/kg; microsomal CLint [13]: < 6 µL/min/mg; Ki (Cannabinoid receptor 1 [6]): 4.37 nM; microsomal CLint [14]: < 6 µL/min/mg; bioavailability [15]: 2%; microsomal CLint [16]: 33 µL/min/mg; clearance (Rattus norvegicus): 200 mL/min/kg; microsomal CLint [17]: > 280 µL/min/mg; microsomal CLint [18]: < 6 µL/min/mg; bioavailability [19]: 42%; microsomal CLint [20]: < 6 µL/min/mg; microsomal CLint [21]: < 6 µL/min/mg; microsomal CLint [22]: < 6 µL/min/mg; microsomal CLint [23]: > 280 µL/min/mg
8 | CC(O)CCNC(=O)c1cc2cc(C#N)ccc2n1Cc1cccc(OC(F)(F)F)c1 (configuration not stated) | < 6 | 113 | 8.91 | < 6 | < 6 | – | –
9 | N#Cc1ccc2c(c1)cc(C(=O)NCCC(O)C(F)(F)F)n2Cc1cccc(OC(F)(F)F)c1 (configuration not stated) | 26 | 59 | 8.13 | 31 | < 6 | – | –
10 | N#Cc1ccc2c(c1)cc(C(=O)NCCC(O)(C(F)(F)F)C(F)(F)F)n2Cc1cccc(OC(F)(F)F)c1 | < 6 | 20 | 6.03 | 24 | < 6 | – | –
11 | COc1ccc(C(F)(F)F)cc1Cn1c(C(=O)NCCC2(O)CCC2)cc2cc(C#N)ccc21 | < 6 | 88 | 1.48 | < 6 | < 6 | – | –
12 | N#Cc1ccc2c(c1)cc(C(=O)NCCC1(O)CCC1)n2Cc1cccc(OC(F)(F)F)c1 | < 6 | 78 | 2.63 | < 6 | < 6 | – | –
13 | COc1ccc(Br)cc1Cn1c(C(=O)NCCCO)cc2cc(C#N)ccc21 | < 6 | 41 | 9.33 | < 6 | < 6 | – | –
14 | Cc1c(C(=O)NN2CCCCC2)nn(-c2ccc(Cl)cc2Cl)c1-c1ccc(Cl)cc1 [RIMONABANT] | < 6 | 69 | – | < 6 | < 6 | 1.29 | –
